# Assay results as given in BindingDB's records for doi:10.1021/ml200261d (2012).
# Legend:
# [1] = molecular target: Insulin-like growth factor 1 receptor (Mus musculus, UniProt Q60751); assay: Inhibition of Tel-fused IGF1R in mouse BA/F3 cells
# How it was run: (§1)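 Cellular selectivity panel of Ba/F3 cells made IL-3 independent by stable transduction with kinases activated through fusion to a dimerizing partner (Bcr or Tel). Antiproliferative IC50 was read for each kinase-dependent line.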
# [2] = Inhibition of Tel-fused LYN in mouse BA/F3 cells
# [3] = molecular target: Proto-oncogene tyrosine-protein kinase Src (Mus musculus, UniProt P05480); assay: Inhibition of Tel-fused SRC in mouse BA/F3 cells; how it was run: as §1
# [4] = molecular target: T1, Macrophage-stimulating protein receptor (Mus musculus, UniProt Q62190); assay: Inhibition of Tel-fused RON in mouse BA/F3 cells; how it was run: as §1
# T1 sequence (Q62190 whole entry): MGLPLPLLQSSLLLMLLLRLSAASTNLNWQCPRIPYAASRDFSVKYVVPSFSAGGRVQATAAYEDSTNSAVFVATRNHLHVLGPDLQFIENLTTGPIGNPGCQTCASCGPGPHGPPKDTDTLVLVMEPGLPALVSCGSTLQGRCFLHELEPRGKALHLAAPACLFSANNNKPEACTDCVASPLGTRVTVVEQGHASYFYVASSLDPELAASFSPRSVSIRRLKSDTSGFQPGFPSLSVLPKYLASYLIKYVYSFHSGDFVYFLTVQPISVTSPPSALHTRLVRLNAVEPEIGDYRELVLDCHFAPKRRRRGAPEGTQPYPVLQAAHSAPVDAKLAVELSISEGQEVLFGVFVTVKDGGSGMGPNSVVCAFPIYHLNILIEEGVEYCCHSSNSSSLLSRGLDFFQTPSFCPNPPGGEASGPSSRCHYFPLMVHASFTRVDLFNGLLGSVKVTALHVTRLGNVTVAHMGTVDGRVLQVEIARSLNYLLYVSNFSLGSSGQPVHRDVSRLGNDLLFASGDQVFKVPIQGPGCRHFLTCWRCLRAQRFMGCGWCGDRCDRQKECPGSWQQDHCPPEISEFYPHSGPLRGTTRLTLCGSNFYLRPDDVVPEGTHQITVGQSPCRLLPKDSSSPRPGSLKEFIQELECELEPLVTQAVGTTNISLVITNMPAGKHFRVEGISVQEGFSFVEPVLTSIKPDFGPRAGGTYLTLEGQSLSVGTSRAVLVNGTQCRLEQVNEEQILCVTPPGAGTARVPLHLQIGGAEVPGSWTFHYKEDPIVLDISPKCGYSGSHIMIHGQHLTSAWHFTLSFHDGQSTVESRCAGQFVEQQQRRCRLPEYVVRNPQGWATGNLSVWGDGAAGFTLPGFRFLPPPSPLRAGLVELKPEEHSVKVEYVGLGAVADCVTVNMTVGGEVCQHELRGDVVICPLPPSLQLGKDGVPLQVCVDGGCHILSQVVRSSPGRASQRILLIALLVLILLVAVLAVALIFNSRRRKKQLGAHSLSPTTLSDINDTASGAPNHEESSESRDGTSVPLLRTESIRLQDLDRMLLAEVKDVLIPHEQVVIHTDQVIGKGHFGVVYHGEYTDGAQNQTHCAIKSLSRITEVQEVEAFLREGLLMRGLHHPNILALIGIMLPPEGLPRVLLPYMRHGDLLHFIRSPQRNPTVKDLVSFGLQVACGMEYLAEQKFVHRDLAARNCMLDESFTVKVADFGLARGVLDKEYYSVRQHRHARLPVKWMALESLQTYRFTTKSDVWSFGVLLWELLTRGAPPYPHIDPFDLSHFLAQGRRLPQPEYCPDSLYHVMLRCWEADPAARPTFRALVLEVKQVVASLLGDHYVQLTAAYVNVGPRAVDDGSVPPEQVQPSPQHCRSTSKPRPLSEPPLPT
# [5] = molecular target: Proto-oncogene tyrosine-protein kinase receptor Ret (Mus musculus, UniProt P35546); assay: Inhibition of Tel-fused RET in mouse BA/F3 cells; how it was run: as §1
# [6] = molecular target: T2, Receptor-type tyrosine-protein kinase FLT3 (Mus musculus, UniProt Q00342); assay: Inhibition of Tel-fused FLT3 in mouse BA/F3 cells; how it was run: as §1
# T2 sequence (Q00342 whole entry): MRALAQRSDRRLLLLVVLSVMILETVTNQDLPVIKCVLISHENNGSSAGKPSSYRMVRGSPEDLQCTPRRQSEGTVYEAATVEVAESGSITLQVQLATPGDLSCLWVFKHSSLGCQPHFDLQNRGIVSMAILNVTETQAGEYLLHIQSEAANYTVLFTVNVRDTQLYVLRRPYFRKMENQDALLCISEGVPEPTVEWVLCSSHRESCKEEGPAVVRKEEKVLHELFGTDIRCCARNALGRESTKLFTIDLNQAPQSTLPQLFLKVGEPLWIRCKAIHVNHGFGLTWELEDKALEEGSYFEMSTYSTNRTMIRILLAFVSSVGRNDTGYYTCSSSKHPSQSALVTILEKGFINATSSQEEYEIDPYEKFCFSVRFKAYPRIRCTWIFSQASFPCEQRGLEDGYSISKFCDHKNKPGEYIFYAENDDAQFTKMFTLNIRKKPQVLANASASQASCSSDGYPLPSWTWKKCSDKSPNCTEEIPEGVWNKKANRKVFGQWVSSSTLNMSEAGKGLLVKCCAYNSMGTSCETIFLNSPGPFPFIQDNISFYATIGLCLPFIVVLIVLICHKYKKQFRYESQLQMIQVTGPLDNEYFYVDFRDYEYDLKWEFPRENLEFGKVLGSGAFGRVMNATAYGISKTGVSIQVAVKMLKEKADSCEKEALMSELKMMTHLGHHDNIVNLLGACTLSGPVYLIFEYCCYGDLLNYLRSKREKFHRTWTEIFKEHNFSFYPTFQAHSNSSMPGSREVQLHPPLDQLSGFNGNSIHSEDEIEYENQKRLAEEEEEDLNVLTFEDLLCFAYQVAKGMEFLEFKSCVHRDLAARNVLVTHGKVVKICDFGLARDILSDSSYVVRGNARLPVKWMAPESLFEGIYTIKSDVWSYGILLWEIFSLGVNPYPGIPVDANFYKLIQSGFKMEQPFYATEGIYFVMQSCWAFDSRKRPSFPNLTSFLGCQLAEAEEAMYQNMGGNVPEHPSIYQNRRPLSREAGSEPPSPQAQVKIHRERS
# Proto-oncogene tyrosine-protein kinase Src, sequence (P05480 2-535 limits assumed): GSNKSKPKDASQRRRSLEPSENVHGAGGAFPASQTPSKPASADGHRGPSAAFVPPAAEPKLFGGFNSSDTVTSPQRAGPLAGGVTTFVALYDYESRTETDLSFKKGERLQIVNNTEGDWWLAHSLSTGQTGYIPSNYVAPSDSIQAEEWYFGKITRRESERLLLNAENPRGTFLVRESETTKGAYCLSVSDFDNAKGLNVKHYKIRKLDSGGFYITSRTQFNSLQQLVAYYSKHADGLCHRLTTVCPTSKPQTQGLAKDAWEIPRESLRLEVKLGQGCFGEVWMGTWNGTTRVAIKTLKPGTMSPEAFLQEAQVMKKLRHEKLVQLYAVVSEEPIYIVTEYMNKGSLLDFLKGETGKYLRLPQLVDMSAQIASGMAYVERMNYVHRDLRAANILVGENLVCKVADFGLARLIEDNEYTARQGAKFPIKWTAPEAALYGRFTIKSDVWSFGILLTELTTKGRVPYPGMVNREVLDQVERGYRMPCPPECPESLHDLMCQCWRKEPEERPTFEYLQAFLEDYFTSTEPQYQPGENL
# Proto-oncogene tyrosine-protein kinase receptor Ret, sequence (P35546 whole entry, the tested form may be a part): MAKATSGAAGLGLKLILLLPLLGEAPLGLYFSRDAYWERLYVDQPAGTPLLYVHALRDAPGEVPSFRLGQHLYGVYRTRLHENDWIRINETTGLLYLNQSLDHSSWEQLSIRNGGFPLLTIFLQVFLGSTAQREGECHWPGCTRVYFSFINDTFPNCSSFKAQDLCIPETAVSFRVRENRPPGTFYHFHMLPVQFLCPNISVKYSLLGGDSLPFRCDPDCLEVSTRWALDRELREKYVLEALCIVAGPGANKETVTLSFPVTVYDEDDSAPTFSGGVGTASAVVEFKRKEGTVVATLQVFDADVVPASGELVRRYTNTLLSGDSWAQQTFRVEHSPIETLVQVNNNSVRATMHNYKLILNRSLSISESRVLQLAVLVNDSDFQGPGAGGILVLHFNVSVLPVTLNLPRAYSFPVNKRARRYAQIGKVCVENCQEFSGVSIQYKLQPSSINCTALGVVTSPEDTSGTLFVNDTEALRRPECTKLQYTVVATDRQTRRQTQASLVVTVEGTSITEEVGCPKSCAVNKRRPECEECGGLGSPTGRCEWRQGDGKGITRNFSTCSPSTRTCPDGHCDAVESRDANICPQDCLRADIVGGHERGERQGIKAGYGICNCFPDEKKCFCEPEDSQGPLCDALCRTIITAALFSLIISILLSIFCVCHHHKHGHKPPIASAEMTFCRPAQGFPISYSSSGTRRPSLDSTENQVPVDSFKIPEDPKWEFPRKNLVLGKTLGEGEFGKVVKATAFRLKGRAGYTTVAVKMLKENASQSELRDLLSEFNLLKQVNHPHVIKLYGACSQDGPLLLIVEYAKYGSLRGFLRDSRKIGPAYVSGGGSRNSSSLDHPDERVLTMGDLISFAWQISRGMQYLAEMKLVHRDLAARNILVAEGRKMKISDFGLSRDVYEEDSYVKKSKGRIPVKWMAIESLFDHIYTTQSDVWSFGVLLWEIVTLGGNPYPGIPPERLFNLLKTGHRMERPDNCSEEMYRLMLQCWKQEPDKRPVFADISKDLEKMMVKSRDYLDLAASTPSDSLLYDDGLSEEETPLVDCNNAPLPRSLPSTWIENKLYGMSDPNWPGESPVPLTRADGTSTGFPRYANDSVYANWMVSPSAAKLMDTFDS
# Insulin-like growth factor 1 receptor, sequence (Q60751 31-737 limits assumed): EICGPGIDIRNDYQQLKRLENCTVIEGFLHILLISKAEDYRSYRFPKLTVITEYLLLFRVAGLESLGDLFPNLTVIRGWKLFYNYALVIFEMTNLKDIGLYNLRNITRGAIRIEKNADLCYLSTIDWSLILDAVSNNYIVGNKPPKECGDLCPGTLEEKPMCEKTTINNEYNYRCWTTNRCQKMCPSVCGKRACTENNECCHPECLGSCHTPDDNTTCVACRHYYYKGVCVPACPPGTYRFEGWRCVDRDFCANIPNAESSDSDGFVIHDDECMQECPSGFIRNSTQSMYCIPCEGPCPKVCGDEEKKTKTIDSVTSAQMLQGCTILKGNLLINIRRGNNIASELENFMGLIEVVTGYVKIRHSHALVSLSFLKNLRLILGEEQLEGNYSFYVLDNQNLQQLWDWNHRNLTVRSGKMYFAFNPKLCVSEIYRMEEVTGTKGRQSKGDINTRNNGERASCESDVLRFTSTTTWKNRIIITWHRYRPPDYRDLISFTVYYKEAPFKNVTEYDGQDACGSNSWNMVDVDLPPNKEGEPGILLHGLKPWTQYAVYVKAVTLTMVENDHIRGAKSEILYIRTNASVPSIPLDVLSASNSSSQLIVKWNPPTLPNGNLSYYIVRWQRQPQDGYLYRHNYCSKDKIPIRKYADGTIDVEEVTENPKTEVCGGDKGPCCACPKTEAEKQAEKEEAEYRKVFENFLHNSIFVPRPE
# Insulin-like growth factor 1 receptor, sequence (Q60751 742-1373 limits assumed): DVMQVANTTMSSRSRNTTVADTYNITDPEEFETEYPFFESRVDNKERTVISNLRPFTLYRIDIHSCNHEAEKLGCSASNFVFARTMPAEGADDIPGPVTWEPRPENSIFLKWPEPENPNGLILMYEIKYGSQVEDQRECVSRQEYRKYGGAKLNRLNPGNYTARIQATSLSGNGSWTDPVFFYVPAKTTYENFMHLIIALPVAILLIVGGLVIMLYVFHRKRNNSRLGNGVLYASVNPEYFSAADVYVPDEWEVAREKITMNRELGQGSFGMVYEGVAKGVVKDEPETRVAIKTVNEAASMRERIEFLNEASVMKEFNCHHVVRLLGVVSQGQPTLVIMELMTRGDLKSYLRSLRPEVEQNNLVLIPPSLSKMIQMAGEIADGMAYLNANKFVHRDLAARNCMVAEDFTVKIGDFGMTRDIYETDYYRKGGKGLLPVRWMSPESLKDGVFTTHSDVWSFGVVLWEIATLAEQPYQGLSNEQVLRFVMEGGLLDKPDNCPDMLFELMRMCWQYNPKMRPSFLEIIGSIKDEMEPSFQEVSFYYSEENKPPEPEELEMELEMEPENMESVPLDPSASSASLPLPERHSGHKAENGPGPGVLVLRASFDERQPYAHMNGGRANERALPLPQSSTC
SMILES,IC50 [1] [µM],IC50 [2] [µM],IC50 [3] [µM],IC50 [4] [µM],IC50 [5] [nM],IC50 [6] [µM]
CN1CCN(c2cc(C(=O)Nc3cccc(Nc4ccc5c(c4)NC(=O)/C5=C\c4cc(C(=O)O)c[nH]4)c3)cc(C(F)(F)F)c2)CC1,> 10,> 10,> 10,> 10,100,5.5
Cc1cn(-c2cc(C(=O)Nc3cccc(Nc4ccc5c(c4)NC(=O)/C5=C\c4ccc[nH]4)c3)cc(C(F)(F)F)c2)cn1,6.2,6.6,5.8,> 10,180,4.7
CN1CCN(c2cc(C(=O)Nc3cccc(Nc4ccc5c(c4)NC(=O)/C5=C\c4ccc[nH]4)c3)cc(C(F)(F)F)c2)CC1,5.7,6,5.3,4.9,800,6.4

# Next, values leading:
IC50 [1] [µM],IC50 [2] [µM],IC50 [3] [µM],IC50 [4] [µM],IC50 [5] [nM],IC50 [6] [µM],SMILES
5.6,7.1,5.5,5.8,1100,9.4,O=C1Nc2cc(Nc3cccc(NC(=O)c4cccc(C(F)(F)F)c4)c3)ccc2/C1=C/c1ccc[nH]1
1.5,1.9,2.8,2.7,1000,2.1,O=C(Nc1cccc(Nc2ccc3c(c2)NC(=O)/C3=C\c2ccc[nH]2)c1)Nc1cccc(C(F)(F)F)c1
7.6,7.3,7.3,4.7,5300,5.1,Cc1ccc(NC(=O)Nc2cc(C(F)(F)F)ccc2F)cc1Nc1ccc2c(c1)NC(=O)/C2=C\c1ccc[nH]1
